Laboratory results from ChEMBL document CHEMBL3102739, “Synthesis and antiproliferative activity of conformationally restricted 1,2,3-triazole analogues of combretastatins in the sea urchin embryo model and against human cancer cell lines” (Bioorg Med Chem, 2014).

What was measured:
B16 = test: Cytotoxicity against mouse B16 cells by MTT assay; format: functional, cell-based
SK-OV-3 = test: Growth inhibition of human SKOV3 cells after 48 hrs by SRB assay; format: functional; details: SK-OV-3, 48 h
[1] = Growth inhibition of human UO31 cells after 48 hrs by SRB assay; format: functional; details: UO-31, 48 h
CCRF-CEM = test: Growth inhibition of human CCRF-CEM cells after 48 hrs by SRB assay; format: functional
SN12C = test: Growth inhibition of human SN12C cells after 48 hrs by SRB assay; format: functional
OVCAR-8 = test: Growth inhibition of human OVCAR8 cells after 48 hrs by SRB assay; format: functional; details: OVCAR-8, 48 h
[2] = Growth inhibition of human Hs578T cells after 48 hrs by SRB assay; format: functional; details: Hs-578T
786-0 = test: Growth inhibition of human 786-0 cells after 48 hrs by SRB assay; format: functional; details: 786-0, 48 h
[3] = Growth inhibition of human RXF393 cells after 48 hrs by SRB assay; format: functional; details: RXF 393, 48 h
COLO 205 = test: Growth inhibition of human COLO205 cells after 48 hrs by SRB assay; format: functional; details: COLO 205, 48 h
HCT-15 = test: Growth inhibition of human HCT15 cells after 48 hrs by SRB assay; format: functional; details: HCT-15, 48 h
KM12 = test: Growth inhibition of human KM12 cells after 48 hrs by SRB assay; format: functional; details: KM12, 48 h
A498 = test: Growth inhibition of human A498 cells after 48 hrs by SRB assay; format: functional; details: A498, 48 h
NCI-H522 = test: Growth inhibition of human NCI-H522 cells after 48 hrs by SRB assay; format: functional; details: NCI-H522, 48 h
SNB-19 = test: Growth inhibition of human SNB19 cells after 48 hrs by SRB assay; format: functional; details: SNB-19, 48 h
MCF7 = test: Growth inhibition of human MCF7 cells after 48 hrs by SRB assay; format: functional; details: MCF7, 48 h
HCT-116 = test: Growth inhibition of human HCT116 cells after 48 hrs by SRB assay; format: functional; details: HCT-116, 48 h
Paracentrotus lividus [4] = test: Antimitotic activity against sea urchin embryo free-swimming blastula model assessed as embryo spinning compound treated at 8 to 10 hrs post-fertilization measured after 0.25 to 20 hrs; format: functional, Blastula stage
MOLT-4 = test: Growth inhibition of human MOLT4 cells after 48 hrs by SRB assay; format: functional; details: MOLT-4, 48 h
NCI-H226 = test: Growth inhibition of human NCI-H226 cells after 48 hrs by SRB assay; format: functional; details: NCI-H226, 48 h
[5] = Growth inhibition of human SF539 cells after 48 hrs by SRB assay; format: functional; details: SF-539, 48 h
HT-29 = test: Growth inhibition of human HT-29 cells after 48 hrs by SRB assay; format: functional; details: HT-29, 48 h
IGROV-1 = test: Growth inhibition of human IGROV1 cells after 48 hrs by SRB assay; format: functional; details: IGROV-1, 48 h
[6] = Growth inhibition of human NCI-ADR-RES cells after 48 hrs by SRB assay; format: functional
A549 = test: Growth inhibition of human A549 cells after 48 hrs by SRB assay; format: functional; details: A549, 48 h
MDA-MB-231 = test: Growth inhibition of human MDA-MB-231 cells after 48 hrs by SRB assay; format: functional; details: MDA-MB-231, 48 h
MDA-MB-435 = test: Growth inhibition of human MDA-MB-435 cells after 48 hrs by SRB assay; format: functional; details: MDA-MB-435, 48 h
[7] = Growth inhibition of human HCC2998 cells after 48 hrs by SRB assay; format: functional; details: HCC 2998, 48 h
SR = test: Growth inhibition of human SR cells after 48 hrs by SRB assay; format: functional
SK-MEL-5 = test: Growth inhibition of human SK-MEL-5 cells after 48 hrs by SRB assay; format: functional; details: SK-MEL-5, 48 h
SNB-75 = test: Growth inhibition of human SNB75 cells after 48 hrs by SRB assay; format: functional; details: SNB-75, 48 h
DU-145 = test: Growth inhibition of human DU145 cells after 48 hrs by SRB assay; format: functional; details: DU-145, 48 h
BT-549 = test: Growth inhibition of human BT549 cells after 48 hrs by SRB assay; format: functional; details: BT-549, 48 h
K562 = test: Growth inhibition of human K562 cells after 48 hrs by SRB assay; format: functional; details: K562, 48 h
[8] = Growth inhibition of human UACC257 cells after 48 hrs by SRB assay; format: functional; details: UACC-257, 48 h
OVCAR-3 = test: Growth inhibition of human OVCAR3 cells after 48 hrs by SRB assay; format: functional; details: OVCAR-3, 48 h
SF-268 = test: Growth inhibition of human SF268 cells after 48 hrs by SRB assay; format: functional; details: SF-268, 48 h
Paracentrotus lividus [9] = test: Antimitotic activity against sea urchin embryo model assessed as cleavage arrest of fertilized egg compound treated at 8 to 20 mins post-fertilization and 45 to 55 mins prior to first mitotic cycle completion measured 2.5 to 5.5 hrs post-fertilization; format: functional
Outline: (§1)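 Fertilized eggs are exposed 8–20 min after fertilization to 2-fold decreasing concentrations. Stocks are 10 mM in DMSO, then diluted 10-fold in 95% EtOH; final DMSO is at most 0.05% and EtOH at most 1%. Embryos are kept as a monolayer, up to 2000 embryos/mL, in filtered seawater at room temperature. The value is the threshold concentration giving cleavage alteration, embryo death before hatching or full mitotic arrest. Duplicates were run.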

NCI-H460 = test: Growth inhibition of human NCI-H460 cells after 48 hrs by SRB assay; format: functional; details: NCI-H460, 48 h
MDA-MB-468 = test: Growth inhibition of human MDA-MB-468 cells after 48 hrs by SRB assay; format: functional; details: MDA-MB-468, 48 h
PC-3 = test: Growth inhibition of human PC3 cells after 48 hrs by SRB assay; format: functional; details: PC-3, 48 h
[10] = Growth inhibition of human OVCAR4 cells after 48 hrs by SRB assay; format: functional; details: OVCAR-4, 48 h
M14 = test: Growth inhibition of human M14 cells after 48 hrs by SRB assay; format: functional; details: M14, 48 h
CAKI-1 = test: Growth inhibition of human CAKI-1 cells after 48 hrs by SRB assay; format: functional; details: CAKI-1, 48 h
SK-MEL-28 = test: Growth inhibition of human SK-MEL-28 cells after 48 hrs by SRB assay; format: functional; details: SK-MEL-28, 48 h
SW-620 = test: Growth inhibition of human SW620 cells after 48 hrs by SRB assay; format: functional; details: SW-620, 48 h
UACC-62 = test: Growth inhibition of human UACC62 cells after 48 hrs by SRB assay; format: functional; details: UACC-62, 48 h
SF-295 = test: Growth inhibition of human SF295 cells after 48 hrs by SRB assay; format: functional; details: SF-295, 48 h
NCI-H322M = test: Growth inhibition of human NCI-H322M cells after 48 hrs by SRB assay; format: functional
Paracentrotus lividus [11] = test: Antimitotic activity against sea urchin embryo model assessed as cleavage alteration of fertilized egg compound treated at 8 to 20 mins post-fertilization and 45 to 55 mins prior to first mitotic cycle completion measured 2.5 to 5.5 hrs post-fertilization; format: functional; outline: as §1
RPMI-8226 = test: Growth inhibition of human RPMI8226 cells after 48 hrs by SRB assay; format: functional; details: RPMI-8226, 48 h
HOP-62 = test: Growth inhibition of human HOP62 cells after 48 hrs by SRB assay; format: functional; details: HOP-62, 48 h
[12] = Growth inhibition of human OVCAR5 cells after 48 hrs by SRB assay; format: functional; details: OVCAR-5, 48 h
HL-60(TB) = test: Growth inhibition of human HL-60(TB) cells after 48 hrs by SRB assay; format: functional; details: HL-60, 48 h
ACHN = test: Growth inhibition of human ACHN cells after 48 hrs by SRB assay; format: functional

COc1cc(/C=C\c2ccc(N)cc2)cc(OC)c1OC gave an IC50 (B16) of 56000 nM.
COc1ccc(-c2cnnn2-c2cc(OC)c3c(c2)OCO3)cc1 showed a GI50 (SK-OV-3) of 271 nM, a GI50 [1] of 692 nM and a GI50 (CCRF-CEM) of 132 nM. The GI50 (SN12C) was 486 nM, the GI50 (OVCAR-8) was 284 nM and the GI50 [2] was 154 nM. It also gave a GI50 (786-0) of 363 nM, a GI50 [3] of 157 nM and a GI50 (COLO 205) of 53 nM. For the same compound, the GI50 (HCT-15) was 45 nM, the GI50 (KM12) was 60 nM and the GI50 (A498) was 49 nM. For the same compound, the GI50 (NCI-H522) was 21 nM, the GI50 (SNB-19) was over 100000 nM and the GI50 (MCF7) was 47 nM. It also gave a GI50 (HCT-116) of 64 nM, an EC (Paracentrotus lividus [4]) of 0.5 µM and a GI50 (MOLT-4) of 122 nM. For the same compound, the GI50 (NCI-H226) was 4670 nM, the GI50 [5] was 95 nM and the GI50 (HT-29) was 40 nM. For the same compound, the GI50 (IGROV-1) was 123 nM, the GI50 [6] was 38 nM and the GI50 (A549) was 88 nM. The GI50 (MDA-MB-231) was 135 nM, the GI50 (MDA-MB-435) was 22 nM and the GI50 [7] was 258 nM. For the same compound, the GI50 (SR) was 41 nM, the GI50 (SK-MEL-5) was 235 nM and the GI50 (SNB-75) was 119 nM. The GI50 (DU-145) was 232 nM, the GI50 (BT-549) was 160 nM and the GI50 (K562) was 41 nM. It also gave a GI50 [8] of 74900 nM, a GI50 (OVCAR-3) of 53 nM and a GI50 (SF-268) of 611 nM. It also gave an EC (Paracentrotus lividus [9]) of 0.1 µM, a GI50 (NCI-H460) of 55 nM and a GI50 (MDA-MB-468) of 62 nM. It also gave a GI50 (PC-3) of 150 nM, a GI50 [10] of 4170 nM and a GI50 (M14) of 61 nM. It also gave a GI50 (CAKI-1) of 98 nM, a GI50 (SK-MEL-28) of 725 nM and a GI50 (SW-620) of 56 nM. It also gave a GI50 (UACC-62) of 72 nM, a GI50 (SF-295) of 73 nM and a GI50 (NCI-H322M) of 673 nM. The EC (Paracentrotus lividus [11]) was 0.01 µM, the GI50 (RPMI-8226) was 253 nM and the GI50 (HOP-62) was 125 nM. It also gave a GI50 [12] of 374 nM, a GI50 (HL-60(TB)) of 51 nM and a GI50 (ACHN) of 607 nM.
